ChEMBL document CHEMBL1155387, “Substituted fused bicyclic pyrrolizinones as potent, orally bioavailable hNK1 antagonists” (Bioorg Med Chem Lett, 2010)
Several values for one entry are separate records, joined by “and”; a condition that tells them apart may be missing. Identical values can stand only once.

Experiments:
Substance-P receptor [1] = target: T1, Substance-P receptor (Homo sapiens, UniProt P25103); assay: Displacement of [125I]substance P from human NK1 receptor expressed in CHO cells; assay type: cell-based
T1 sequence (P25103 whole entry): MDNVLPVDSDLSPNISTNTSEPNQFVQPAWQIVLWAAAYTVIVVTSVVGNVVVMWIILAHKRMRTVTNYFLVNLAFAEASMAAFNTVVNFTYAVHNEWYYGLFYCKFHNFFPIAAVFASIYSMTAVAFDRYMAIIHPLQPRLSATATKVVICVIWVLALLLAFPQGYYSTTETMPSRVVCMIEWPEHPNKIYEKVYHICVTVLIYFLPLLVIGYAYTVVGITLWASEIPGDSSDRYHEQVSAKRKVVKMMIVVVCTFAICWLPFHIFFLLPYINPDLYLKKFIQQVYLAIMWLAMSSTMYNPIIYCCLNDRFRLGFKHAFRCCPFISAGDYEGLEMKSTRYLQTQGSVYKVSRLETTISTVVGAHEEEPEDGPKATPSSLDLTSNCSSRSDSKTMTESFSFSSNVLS
Outline: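 Competition binding: [125I]-labelled substance P displaced from cloned human NK1 receptor expressed in CHO cells; IC50 reported as mean of n = 3.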

Substance-P receptor [2] = target: T1, Substance-P receptor; assay: Displacement of [125I]substance P from human NK1 receptor expressed in CHO cells in the presence of 50 percent human serum; assay type: cell-based
Gerbillinae [3] = assay: Inhibition of GR-73632-induced foot tapping in gerbils at 3 mg/kg, iv after 24 hrs; assay type: functional; settings: for inhibition in vivo at 3 mg/kg: Gerbillinae, iv, 24 h; for inhibition (INH): 3 mg/kg
Outline: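 Gerbils dosed iv at 3 mg/kg; foot tapping induced by NK1 agonist GR73632 evaluated 24 h post-dose; percent inhibition of the tapping response.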

[4] = Displacement of diltiazem […] from calcium channel
Outline: (§1)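 Ion-channel binding assay; IC50 values calculated for sodium channel and for calcium channel (diltiazem site).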

[5] = Inhibition of sodium channel; outline: as §1
Substance-P receptor [6] = target: T1, Substance-P receptor; assay: Antagonist activity at human NK1 receptor expressed in CHO cells assessed as inhibition of substance P-induced inositol phosphate generation at 100 nM; assay type: functional, cell-based
Gerbillinae [7] = assay: Inhibition of GR-73632-induced foot tapping in gerbils at 1 mg/kg, iv after 1 hr; assay type: functional
Outline: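 Gerbils given 1 mg/kg iv; GR73632-induced foot tapping challenged 1 h after dosing; inhibition of tapping scored.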

Compound | IC50 (Substance-P receptor [1]) | IC50 (Substance-P receptor [2]) | inhibition in vivo at 3 mg/kg (Gerbillinae [3]) [%] | IC50 [4] | IC50 [5] | inhibition of substance P-induced inositol phosphate generation (Substance-P receptor [6]) | inhibition in vivo at 1 mg/kg (Gerbillinae [7]) [%] | inhibition (INH) (Gerbillinae [3]) [%]
C[C@@H](O[C@H]1CN2C(=O)C(O)C[C@H]2[C@@H]1c1ccc(F)cc1)c1cc(C(F)(F)F)cc(C(F)(F)F)c1 (single isomer, unassigned) [listing 1 of 2 here] | 0.14 nM | 5.6 nM | 95 | 8060 nM | 5140 nM |  |  | 
C[C@@H](O[C@H]1CN2C(=O)C(O)C[C@H]2[C@@H]1c1ccc(F)cc1)c1cc(C(F)(F)F)cc(C(F)(F)F)c1 (single isomer, unassigned) [listing 2 of 2 here] |  |  |  |  |  | 90% |  | 
C[C@@H](O[C@H]1CN2C(=O)CC(N)[C@H]2[C@@H]1c1ccc(F)cc1)c1cc(C(F)(F)F)cc(C(F)(F)F)c1 (stereo in doubt; 15b) [listing 1 of 2 here] | 0.08 nM and 0.11 nM | 0.77 nM and 1.8 nM |  | 1560 nM and 1360 nM | 4980 nM and 558 nM |  |  | 
C[C@@H](O[C@H]1CN2C(=O)CC(N)[C@H]2[C@@H]1c1ccc(F)cc1)c1cc(C(F)(F)F)cc(C(F)(F)F)c1 (stereo in doubt; 15b) [listing 2 of 2 here] |  |  |  |  |  | 87% and 63% |  | 
C[C@@H](O[C@H]1CN2C(=O)C(C)(O)C[C@H]2[C@@H]1c1ccc(F)cc1)c1cc(C(F)(F)F)cc(C(F)(F)F)c1 (single isomer, unassigned) [listing 1 of 2 here] |  |  |  |  |  | 70% |  | 
C[C@@H](O[C@H]1CN2C(=O)CC(NCc3ccn[nH]3)[C@H]2[C@@H]1c1ccc(F)cc1)c1cc(C(F)(F)F)cc(C(F)(F)F)c1 (stereo partly drawn) | 0.13 nM | 1.83 nM | 94 | 2390 nM | 2970 nM | 68% |  | 
C[C@@H](O[C@H]1CN2C(=O)C(n3cnnc3)C[C@H]2[C@@H]1c1ccc(F)cc1)c1cc(C(F)(F)F)cc(C(F)(F)F)c1 (single isomer, unassigned) [listing 1 of 2 here] | 0.05 nM | 1.8 nM |  |  | 5320 nM |  | 0 | 
C[C@@H](O[C@H]1CN2C(=O)C(NCc3ccn[nH]3)C[C@H]2[C@@H]1c1ccc(F)cc1)c1cc(C(F)(F)F)cc(C(F)(F)F)c1 (stereo partly drawn) | 0.06 nM | 0.9 nM | 92 | 598 nM | 1470 nM | 55% |  | 
C[C@@H](O[C@H]1CN2C(=O)C(C)(O)C[C@H]2[C@@H]1c1ccc(F)cc1)c1cc(C(F)(F)F)cc(C(F)(F)F)c1 (stereo in doubt; 5b) [listing 1 of 2 here] | 0.04 nM | 0.8 nM |  | 2180 nM | 3200 nM |  |  | 100
C[C@@H](O[C@H]1CN2C(=O)C(C)(O)C[C@H]2[C@@H]1c1ccc(F)cc1)c1cc(C(F)(F)F)cc(C(F)(F)F)c1 (single isomer, unassigned) [listing 2 of 2 here] | 0.09 nM | 2.5 nM | 98 | 1870 nM | 4820 nM |  |  | 
C[C@@H](O[C@H]1CN2C(=O)C(n3cnnc3)C[C@H]2[C@@H]1c1ccc(F)cc1)c1cc(C(F)(F)F)cc(C(F)(F)F)c1 (stereo in doubt; 21a) [listing 1 of 2 here] |  |  |  |  |  | 81% |  | 
C[C@@H](O[C@H]1CN2C(=O)CC(O)[C@H]2[C@@H]1c1ccc(F)cc1)c1cc(C(F)(F)F)cc(C(F)(F)F)c1 (single isomer, unassigned; 18a) [listing 1 of 2 here] |  |  |  |  |  | 65% |  | 
C[C@@H](O[C@H]1CN2C(=O)CC(O)[C@H]2[C@@H]1c1ccc(F)cc1)c1cc(C(F)(F)F)cc(C(F)(F)F)c1 (single isomer, unassigned; 18b) [listing 1 of 2 here] | 0.07 nM | 2.7 nM |  |  |  |  |  | 
C[C@@H](O[C@H]1CN2C(=O)C(n3cnnc3)C[C@H]2[C@@H]1c1ccc(F)cc1)c1cc(C(F)(F)F)cc(C(F)(F)F)c1 (single isomer, unassigned) [listing 2 of 2 here] |  |  |  |  |  | 74% |  | 
C[C@@H](O[C@H]1CN2C(=O)C(N)C[C@H]2[C@@H]1c1ccc(F)cc1)c1cc(C(F)(F)F)cc(C(F)(F)F)c1 (stereo in doubt; 3a) [listing 1 of 2 here] |  |  |  |  |  | 92% |  | 
C[C@@H](O[C@H]1CN2C(=O)CC(O)[C@H]2[C@@H]1c1ccc(F)cc1)c1cc(C(F)(F)F)cc(C(F)(F)F)c1 (single isomer, unassigned; 18b) [listing 2 of 2 here] |  |  |  |  |  | 79% |  | 
C[C@@H](O[C@H]1CN2C(=O)C(n3cnnc3)C[C@H]2[C@@H]1c1ccc(F)cc1)c1cc(C(F)(F)F)cc(C(F)(F)F)c1 (stereo in doubt; 21a) [listing 2 of 2 here] | 0.07 nM | 1.9 nM |  | > 10000 nM | > 10000 nM |  |  | 
C[C@@H](O[C@H]1CN2C(=O)CC(C)(O)[C@H]2[C@@H]1c1ccc(F)cc1)c1cc(C(F)(F)F)cc(C(F)(F)F)c1 (stereo in doubt; 20a) [listing 1 of 2 here] | 0.07 nM | 1.1 nM | 96 | 2210 nM | 2210 nM |  |  | 
C[C@@H](O[C@H]1CN2C(=O)C(O)C[C@H]2[C@@H]1c1ccc(F)cc1)c1cc(C(F)(F)F)cc(C(F)(F)F)c1 (stereo in doubt; 2b) |  |  |  |  |  | 60% |  | 
C[C@@H](O[C@H]1CN2C(=O)C(C)(O)C[C@H]2[C@@H]1c1ccc(F)cc1)c1cc(C(F)(F)F)cc(C(F)(F)F)c1 (stereo in doubt; 5b) [listing 2 of 2 here] |  |  |  |  |  | 45% |  | 
C[C@@H](O[C@H]1CN2C(=O)CC(C)(O)[C@H]2[C@@H]1c1ccc(F)cc1)c1cc(C(F)(F)F)cc(C(F)(F)F)c1 (stereo in doubt; 20b) [listing 1 of 2 here] | 0.06 nM | 2.6 nM |  |  |  |  |  | 
C[C@@H](O[C@H]1CN2C(=O)C(N)C[C@H]2[C@@H]1c1ccc(F)cc1)c1cc(C(F)(F)F)cc(C(F)(F)F)c1 (stereo in doubt; 3a) [listing 2 of 2 here] | 0.27 nM | 2.1 nM | 99 | 98 nM | 2820 nM |  |  | 
C[C@@H](O[C@H]1CN2C(=O)CC(O)[C@H]2[C@@H]1c1ccc(F)cc1)c1cc(C(F)(F)F)cc(C(F)(F)F)c1 (single isomer, unassigned; 18a) [listing 2 of 2 here] | 0.08 nM | 2.1 nM | 100 | 2380 nM | 1990 nM |  |  | 
C[C@@H](O[C@H]1CN2C(=O)CC(N)[C@H]2[C@@H]1c1ccc(F)cc1)c1cc(C(F)(F)F)cc(C(F)(F)F)c1 (stereo in doubt; 15a) |  |  |  |  |  | 75% |  | 
C[C@@H](O[C@H]1CN2C(=O)C(N)C[C@H]2[C@@H]1c1ccc(F)cc1)c1cc(C(F)(F)F)cc(C(F)(F)F)c1 (stereo in doubt; 3b) [listing 1 of 2 here] |  |  |  |  |  | 59% |  | 
C[C@@H](O[C@H]1CN2C(=O)C(N)C[C@H]2[C@@H]1c1ccc(F)cc1)c1cc(C(F)(F)F)cc(C(F)(F)F)c1 (stereo in doubt; 3b) [listing 2 of 2 here] | 0.06 nM | 0.38 nM |  | 214 nM | 239 nM |  |  | 100
C[C@@H](O[C@H]1CN2C(=O)CC(C)(O)[C@H]2[C@@H]1c1ccc(F)cc1)c1cc(C(F)(F)F)cc(C(F)(F)F)c1 (stereo in doubt; 20a) [listing 2 of 2 here] |  |  |  |  |  | 28% |  | 
C[C@@H](O[C@H]1CN2C(=O)CC(C)(N)[C@H]2[C@@H]1c1ccc(F)cc1)c1cc(C(F)(F)F)cc(C(F)(F)F)c1 (stereo partly drawn) | 0.08 nM | 0.42 nM | 100 | 767 nM | 1400 nM | 45% |  | 
C[C@@H](O[C@H]1CN2C(=O)CC(C)(O)[C@H]2[C@@H]1c1ccc(F)cc1)c1cc(C(F)(F)F)cc(C(F)(F)F)c1 (stereo in doubt; 20b) [listing 2 of 2 here] |  |  |  |  |  | 57% |  | 
